Results pooled from the literature.
Each line is one published result; the experiments were not run side by side.
Target: Serine/threonine-protein kinase Nek2 (NEK2, Homo sapiens, UniProt P51955)
One construct used (P51955 1-445): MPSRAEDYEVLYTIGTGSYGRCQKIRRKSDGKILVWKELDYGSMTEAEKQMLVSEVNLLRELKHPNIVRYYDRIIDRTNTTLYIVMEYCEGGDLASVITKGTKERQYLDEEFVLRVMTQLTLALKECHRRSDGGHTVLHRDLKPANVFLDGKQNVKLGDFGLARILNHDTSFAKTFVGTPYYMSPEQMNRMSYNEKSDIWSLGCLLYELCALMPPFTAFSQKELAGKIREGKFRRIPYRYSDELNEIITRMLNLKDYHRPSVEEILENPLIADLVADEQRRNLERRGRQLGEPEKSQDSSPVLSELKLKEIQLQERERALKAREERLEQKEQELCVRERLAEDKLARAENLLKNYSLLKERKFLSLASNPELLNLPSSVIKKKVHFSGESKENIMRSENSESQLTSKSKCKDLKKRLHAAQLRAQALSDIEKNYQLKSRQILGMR

SMILES | observed | technique | concentration | remaining binding [%]
Cn1nc(C(F)(F)F)cc1-c1cnc(N2CCc3cc(S(=O)(=O)Nc4c(F)cc(Cl)cc4F)cc(N4CCCC4=O)c32)nc1 | cell-free assay | competition with immobilised ligand | 1 µM | 100
O=C(NCCCN1CCOCC1)c1ccc(Nc2nccc(-c3cc4ccccc4s3)n2)cc1 | binding | competition with immobilised ligand | 1 µM | 94
O=C(Nc1cccnn1)N1CC(C/C=C/c2cncc(Oc3ccc(C(F)(F)F)cn3)n2)C1 | cell-free assay | competition with immobilised ligand | 1 µM | 100
CN(C)c1nccc(-c2cnn3ncccc23)n1 | binding | – | 1 µM | 100
C[C@@H](c1ccc(-n2cnc3c(N)ncnc32)cc1)N1CCc2nn(C)c(Cc3ccccc3)c2C1=O | binding | competition with immobilised ligand | 0.1 µM | 89
CN(c1nccc(-c2cnn3ncccc23)n1)C1CC1 | binding | – | 1 µM | 100
FC(F)(F)Oc1cccc(-c2cnc3ccc(-c4ccncc4)nn23)c1 | cell-free assay | competition with immobilised ligand | 5 µM | 74
O=C(c1ccc(Nc2ncc(Cl)c(-c3ccc(Cl)s3)n2)cc1)N1CCC(N2CCCC2)CC1 | binding | competition with immobilised ligand | 1 µM | 65
CC1=C(C#N)C(c2ccc3c(c2)c(NC(=O)c2ccccc2C)nn3C)C(C#N)=C(C)N1 | cell-free assay | competition with immobilised ligand | 1 µM | 100
CCN1CCN(Cc2ccc(C(=O)Nc3ccc(C)c(Oc4ccc5c(c4)CC(=O)N5)c3)cc2C(F)(F)F)CC1 | binding | competition with immobilised ligand | 1 µM | 100
CNC(=O)Nc1ccc2c(c1)[C@@]1(CC2)OC(=O)N(CC(=O)N(Cc2ccc(F)cc2)[C@@H](C)C(F)(F)F)C1=O | cell-free assay | competition with immobilised ligand | 1 µM | 100
N[C@@H]1CCN(c2nccc(-c3cnn4ncccc34)n2)C1 | binding | – | 1 µM | 100
O=C(NCC1CCOCC1)c1n[nH]cc1NC(=O)c1c(F)cccc1F | binding | competition with immobilised ligand | 1 µM | 87
COc1cnc(Nc2cccc(S(N)(=O)=O)c2)nc1N1CCN(c2ccccc2)CC1 | binding | competition with immobilised ligand | 1 µM | 97
COc1ncc2cc3ccccc3nc2c1C#N | cell-free assay | competition with immobilised ligand | 5 µM | 85
C[C@@H]1CCN(c2nccc(-c3cnn4ncccc34)n2)C1 | binding | – | 1 µM | 87
Cn1cc(Cl)c2c(Oc3c(F)cc(Nc4cc(Cl)nc(N)n4)cc3F)ccnc21 | cell-free assay | competition with immobilised ligand | 0.1 µM | 100
Nc1ncc2c(n1)-c1c([nH]c3ccc(C#CC4CC4)cc13)CCCC2 | binding | competition with immobilised ligand | 1 µM | 87
CN(CCCC(F)(F)F)c1nccc(-c2cnn3ncccc23)n1 | binding | – | 1 µM | 100
CCCCN(CCCC)C(=O)CN1C[C@@H](c2cc(OC)c3c(c2)OCO3)[C@H](C(=O)O)[C@H]1CC(C)(C)CCC | cell-free assay | competition with immobilised ligand | 1 µM | 98.7
